Assays:
human PDE10A1 = human PDE10A1 (Homo sapiens, UniProt Q9Y233); experiment: In vitro PDE assay; assay type: biochemical
How it was run: (§1)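 Recombinant PDE (human PDE1C, PDE3B, PDE5A1, PDE8A, PDE9A2, PDE10A1, PDE11A4; rat PDE2A) incubated with radiolabelled cyclic nucleotide substrate. Stopped in linear phase with 0.2 M ZnSO4, hydrolysis ≤~50%. 5′-nucleotide precipitated with 0.25 N Ba(OH)2 and spun down for 15 min. Supernatant radioactivity measured by scintillation counting.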

PDE11A = conditions: very weak hit; cited from earlier work
[1] = test system: yeast strains that express human PDE4A1, PDE4B2, PDE4D3, PDE7A1 or PDE7B1; experiment: 5FOA growth assay, dose response; assay type: cell-based; conditions: dose response 0.05 μM to 50 μM
human PDE3B = human PDE3B (Homo sapiens, UniProt Q13370); experiment: In vitro PDE assay; assay type: biochemical
How it was run: as §1

human PDE8A = human PDE8A (Homo sapiens, UniProt O60658); experiment: In vitro PDE assay; assay type: biochemical
Chain of human PDE8A (O60658 whole entry): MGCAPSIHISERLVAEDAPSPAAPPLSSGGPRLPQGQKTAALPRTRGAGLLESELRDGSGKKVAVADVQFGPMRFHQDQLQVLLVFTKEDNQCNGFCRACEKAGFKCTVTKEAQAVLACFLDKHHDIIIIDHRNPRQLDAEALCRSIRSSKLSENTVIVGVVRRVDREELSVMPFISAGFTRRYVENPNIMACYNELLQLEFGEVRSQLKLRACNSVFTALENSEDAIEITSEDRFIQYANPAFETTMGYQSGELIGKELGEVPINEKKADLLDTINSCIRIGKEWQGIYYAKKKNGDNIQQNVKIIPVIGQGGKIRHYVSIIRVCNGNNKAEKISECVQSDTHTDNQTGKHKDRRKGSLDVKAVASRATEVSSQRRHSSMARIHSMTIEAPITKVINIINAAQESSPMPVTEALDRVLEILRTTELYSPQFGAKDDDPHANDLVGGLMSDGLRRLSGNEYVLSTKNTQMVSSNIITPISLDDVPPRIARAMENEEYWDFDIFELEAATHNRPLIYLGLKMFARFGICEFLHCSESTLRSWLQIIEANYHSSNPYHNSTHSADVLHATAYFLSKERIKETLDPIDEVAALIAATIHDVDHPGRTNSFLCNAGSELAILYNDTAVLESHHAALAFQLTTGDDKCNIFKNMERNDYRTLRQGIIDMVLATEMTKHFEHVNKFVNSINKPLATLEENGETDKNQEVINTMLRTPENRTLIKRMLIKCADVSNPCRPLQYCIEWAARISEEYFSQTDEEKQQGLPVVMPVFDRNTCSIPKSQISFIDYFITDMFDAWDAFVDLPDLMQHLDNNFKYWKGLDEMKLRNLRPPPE
How it was run: as §1

Human PDE4A10 = Human PDE4A10 (Homo sapiens, UniProt P27815); experiment: In vitro PDE assay; assay type: biochemical
Chain of Human PDE4A10 (P27815 351-683): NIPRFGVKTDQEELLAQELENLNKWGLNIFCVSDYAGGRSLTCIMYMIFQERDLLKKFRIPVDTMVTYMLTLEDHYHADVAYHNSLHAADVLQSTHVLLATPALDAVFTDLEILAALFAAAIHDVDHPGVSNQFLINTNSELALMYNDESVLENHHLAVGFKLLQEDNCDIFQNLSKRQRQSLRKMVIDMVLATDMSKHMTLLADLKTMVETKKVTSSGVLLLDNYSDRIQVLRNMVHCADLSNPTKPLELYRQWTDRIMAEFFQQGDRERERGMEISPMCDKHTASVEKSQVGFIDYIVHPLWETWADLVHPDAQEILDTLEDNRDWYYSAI
How it was run: (§2)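 Radiolabelled cAMP hydrolysis with cAMP substrate at 40nM. Reactions stopped in linear phase with 0.2 M ZnSO4, hydrolysis limited to ~50% conversion. 5′-AMP precipitated with 0.25 N Ba(OH)2 and pelleted by centrifugation for 15 min. Supernatant radioactivity counted by scintillation.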

human PDE11A4 = human PDE11A4 (Homo sapiens, UniProt Q9HCR9); experiment: In vitro PDE assay; assay type: biochemical
Chain of human PDE11A4 (Q9HCR9 whole entry): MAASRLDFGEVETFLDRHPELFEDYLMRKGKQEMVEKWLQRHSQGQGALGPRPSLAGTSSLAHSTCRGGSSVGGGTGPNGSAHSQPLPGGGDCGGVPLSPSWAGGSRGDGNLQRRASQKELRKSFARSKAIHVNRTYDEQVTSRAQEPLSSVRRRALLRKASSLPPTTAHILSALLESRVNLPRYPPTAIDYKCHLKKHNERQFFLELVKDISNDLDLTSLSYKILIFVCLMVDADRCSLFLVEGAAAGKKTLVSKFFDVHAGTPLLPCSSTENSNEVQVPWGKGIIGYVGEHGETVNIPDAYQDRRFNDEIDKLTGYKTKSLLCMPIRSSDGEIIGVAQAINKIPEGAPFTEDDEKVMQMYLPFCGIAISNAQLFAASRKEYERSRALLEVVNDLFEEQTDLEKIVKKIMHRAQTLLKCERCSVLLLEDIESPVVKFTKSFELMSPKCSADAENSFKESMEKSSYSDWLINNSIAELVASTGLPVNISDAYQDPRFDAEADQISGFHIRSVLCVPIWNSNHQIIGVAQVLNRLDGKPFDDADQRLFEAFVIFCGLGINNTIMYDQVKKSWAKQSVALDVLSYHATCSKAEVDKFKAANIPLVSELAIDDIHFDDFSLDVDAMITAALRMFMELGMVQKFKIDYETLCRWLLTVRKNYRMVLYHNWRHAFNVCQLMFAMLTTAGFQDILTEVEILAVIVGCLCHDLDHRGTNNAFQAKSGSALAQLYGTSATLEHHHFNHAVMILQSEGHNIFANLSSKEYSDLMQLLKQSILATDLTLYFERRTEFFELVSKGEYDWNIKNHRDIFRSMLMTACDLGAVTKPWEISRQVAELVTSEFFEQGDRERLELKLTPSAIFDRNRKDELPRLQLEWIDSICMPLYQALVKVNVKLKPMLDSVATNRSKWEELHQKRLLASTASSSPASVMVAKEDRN
How it was run: as §1

rat PDE2A = rat PDE2A (Rattus norvegicus, UniProt Q01062); experiment: In vitro PDE assay; assay type: biochemical
Chain of rat PDE2A (Q01062 whole entry): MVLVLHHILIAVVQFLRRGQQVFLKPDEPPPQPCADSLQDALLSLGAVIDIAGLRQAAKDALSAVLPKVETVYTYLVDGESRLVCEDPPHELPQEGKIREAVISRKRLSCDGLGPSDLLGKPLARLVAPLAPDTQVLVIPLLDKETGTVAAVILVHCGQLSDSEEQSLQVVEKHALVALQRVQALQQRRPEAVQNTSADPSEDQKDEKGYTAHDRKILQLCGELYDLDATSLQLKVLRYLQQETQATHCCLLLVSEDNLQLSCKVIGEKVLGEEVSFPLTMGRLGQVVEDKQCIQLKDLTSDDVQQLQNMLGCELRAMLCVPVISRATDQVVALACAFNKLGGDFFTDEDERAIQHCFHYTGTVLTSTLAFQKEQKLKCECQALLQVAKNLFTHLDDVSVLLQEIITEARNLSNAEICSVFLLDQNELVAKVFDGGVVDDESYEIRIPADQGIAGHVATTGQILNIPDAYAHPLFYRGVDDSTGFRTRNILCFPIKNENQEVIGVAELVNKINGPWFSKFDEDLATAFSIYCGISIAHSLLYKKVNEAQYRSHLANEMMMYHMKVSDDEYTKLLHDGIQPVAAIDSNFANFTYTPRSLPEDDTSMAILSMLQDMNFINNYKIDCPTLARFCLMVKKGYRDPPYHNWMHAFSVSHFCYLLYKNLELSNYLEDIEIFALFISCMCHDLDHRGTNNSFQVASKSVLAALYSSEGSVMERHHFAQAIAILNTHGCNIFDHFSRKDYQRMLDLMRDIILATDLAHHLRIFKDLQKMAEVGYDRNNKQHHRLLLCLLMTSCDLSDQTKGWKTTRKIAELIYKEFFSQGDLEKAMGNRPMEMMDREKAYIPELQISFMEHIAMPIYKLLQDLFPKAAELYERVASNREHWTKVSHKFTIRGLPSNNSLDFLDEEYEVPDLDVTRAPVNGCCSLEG
How it was run: as §1

[2] = test system: S. pombe strain that expresses Git2 adenylyl cyclase and human PDE4B2; experiment: Stationary phase viability of yeast; assay type: cell-based; conditions: 10μM BC54, three days in stationary phase
How it was run: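 S. pombe CHP1346 (git2+ cgs2-2) transformants expressing PDE4B2 or no PDE, plus CHP1207 (git2Δ cgs2-2) with PDE4B2. Grown to stationary phase for three days in EMM-leucine ± 10μM test compound. Diluted 100-fold in YES, then four 10-fold serial dilutions. Spotted onto YES, grown at 30°C and photographed.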

CLL cells = experiment: CLL apoptosis assay; assay type: cell-based, human; conditions: 20μM, 48 h, median and standard deviation of three assays
How it was run: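 PBMC from heparinized blood of CLL patients, isolated on Histopaque 1077 and washed. Plated at 1 million cells/well in RPMI 1640 with 10% FBS, 20 mM L-glutamine and penicillin/streptomycin. Exposed to 20μM test compound or vehicle for 48 h at 37°C, 5% CO2. Harvested, stained 10 min at 37°C with Hoechst 33342 (0.25 μg/mL final), then analysed by flow cytometry.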

human PDE5A1 = human PDE5A1 (Homo sapiens, UniProt O76074); experiment: In vitro PDE assay; assay type: biochemical
How it was run: as §1

[3] = test system: TNFα production by LPS-stimulated macrophage (U937 cells); experiment: TNFα assay; assay type: cell-based; conditions: 20μM
murine PDE4B3 = murine PDE4B3 (Mus musculus, UniProt Q8VBU5); experiment: Yeast-based HTS; assay type: cell-based; conditions: duplicate plates, OD600 after 48 h
Chain of murine PDE4B3 (Q8VBU5 1-721): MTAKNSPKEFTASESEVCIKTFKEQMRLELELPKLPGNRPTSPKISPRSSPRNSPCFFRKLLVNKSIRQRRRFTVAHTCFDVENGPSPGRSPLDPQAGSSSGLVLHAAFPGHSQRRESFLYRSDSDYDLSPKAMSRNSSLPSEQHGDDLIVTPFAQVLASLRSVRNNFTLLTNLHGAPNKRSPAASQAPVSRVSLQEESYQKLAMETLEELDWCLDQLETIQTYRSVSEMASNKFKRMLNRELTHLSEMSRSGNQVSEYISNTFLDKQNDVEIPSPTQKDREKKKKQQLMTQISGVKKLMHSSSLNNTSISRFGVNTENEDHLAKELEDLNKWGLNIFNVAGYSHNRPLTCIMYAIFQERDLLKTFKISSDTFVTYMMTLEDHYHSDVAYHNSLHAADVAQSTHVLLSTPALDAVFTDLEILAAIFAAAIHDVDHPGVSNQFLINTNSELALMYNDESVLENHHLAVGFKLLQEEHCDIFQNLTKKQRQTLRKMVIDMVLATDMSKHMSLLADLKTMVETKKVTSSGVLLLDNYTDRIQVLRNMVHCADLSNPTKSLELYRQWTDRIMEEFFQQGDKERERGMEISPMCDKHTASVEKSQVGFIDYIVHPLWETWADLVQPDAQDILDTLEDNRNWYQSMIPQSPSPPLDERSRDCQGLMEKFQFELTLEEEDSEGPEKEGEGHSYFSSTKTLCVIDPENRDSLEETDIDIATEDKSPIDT
How it was run: (§3)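 S. pombe gpa2Δ strains carrying the PKA-repressed fbp1-ura4+ reporter, with the PDE replacing endogenous Cgs2, grown in 5FOA medium. Compounds from 5 mg/mL stocks were pinned in. OD600 read after 48 h at 30°C. Run on duplicate plates; composite Z = replicate Z-score vector scaled by cosine correlation with the diagonal. Controls: 0.2% DMSO (negative), 5 mM cAMP (positive).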

rat PDE4A5 = rat PDE4A5 (Rattus norvegicus, UniProt P54748); experiment: Yeast-based HTS; assay type: cell-based; conditions: duplicate plates, OD600 after 48 h
Chain of rat PDE4A5 (P54748 whole entry): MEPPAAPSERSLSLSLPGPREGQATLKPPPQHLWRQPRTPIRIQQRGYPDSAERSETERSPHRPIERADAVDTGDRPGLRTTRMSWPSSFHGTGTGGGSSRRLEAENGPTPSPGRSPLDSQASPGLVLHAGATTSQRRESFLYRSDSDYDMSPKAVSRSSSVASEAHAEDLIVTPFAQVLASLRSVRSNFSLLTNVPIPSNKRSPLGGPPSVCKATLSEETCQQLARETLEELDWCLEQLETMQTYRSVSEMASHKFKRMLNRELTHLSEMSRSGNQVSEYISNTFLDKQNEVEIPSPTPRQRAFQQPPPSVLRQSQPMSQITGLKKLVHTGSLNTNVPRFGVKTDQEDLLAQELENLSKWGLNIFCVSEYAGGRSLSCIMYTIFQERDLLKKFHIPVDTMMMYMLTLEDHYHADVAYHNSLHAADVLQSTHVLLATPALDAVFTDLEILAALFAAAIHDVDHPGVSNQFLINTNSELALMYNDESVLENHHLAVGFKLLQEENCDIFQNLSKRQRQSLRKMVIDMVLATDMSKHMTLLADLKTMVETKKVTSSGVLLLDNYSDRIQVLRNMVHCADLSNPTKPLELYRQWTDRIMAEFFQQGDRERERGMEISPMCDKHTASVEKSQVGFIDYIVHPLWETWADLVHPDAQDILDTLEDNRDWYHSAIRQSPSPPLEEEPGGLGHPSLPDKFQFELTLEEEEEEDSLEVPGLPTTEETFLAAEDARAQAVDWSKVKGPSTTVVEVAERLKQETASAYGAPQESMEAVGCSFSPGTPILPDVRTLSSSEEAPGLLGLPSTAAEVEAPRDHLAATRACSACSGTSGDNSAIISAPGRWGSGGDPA
How it was run: as §3

PDE7B [4] = target: PDE7B (Homo sapiens, UniProt Q9NP56); experiment: In vitro PDE assay; assay type: biochemical
murine PDE4A1 = murine PDE4A1 (Mus musculus, UniProt O89084); experiment: Yeast-based HTS; assay type: cell-based; conditions: duplicate plates, OD600 after 48 h
How it was run: as §3

[5] = target: mutant PDE4B2^T407A catalytic domain (Homo sapiens, UniProt Q07343, T579A); experiment: In vitro enzyme assay, catalytic domain purified from E. coli; assay type: biochemical
Chain of mutant PDE4B2^T407A catalytic domain (Q07343 324-659 T579A): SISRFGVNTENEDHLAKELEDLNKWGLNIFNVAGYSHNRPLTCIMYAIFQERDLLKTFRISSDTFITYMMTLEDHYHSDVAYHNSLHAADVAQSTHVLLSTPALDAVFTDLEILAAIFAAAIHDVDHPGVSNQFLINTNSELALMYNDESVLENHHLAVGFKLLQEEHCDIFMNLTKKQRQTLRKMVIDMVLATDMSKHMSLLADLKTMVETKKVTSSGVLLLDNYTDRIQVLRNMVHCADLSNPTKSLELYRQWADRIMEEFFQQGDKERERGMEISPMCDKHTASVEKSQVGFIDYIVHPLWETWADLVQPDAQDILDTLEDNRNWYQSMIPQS

human PDE7A1 = human PDE7A1 (Homo sapiens, UniProt Q13946); experiment: Yeast-based HTS; assay type: cell-based; conditions: duplicate plates, OD600 after 48 h
How it was run: as §3

human PDE7A = human PDE7A (Homo sapiens, UniProt Q13946); experiment: In vitro PDE assay; assay type: biochemical
How it was run: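 Human PDE7 enzymes (PDE7A recombinant) assayed with 10nM cAMP substrate. Stopped during linear phase with 0.2 M ZnSO4, conversion kept near 50%. Product 5′-AMP removed by 0.25 N Ba(OH)2 precipitation and 15 min centrifugation. Remaining supernatant radioactivity read in scintillation fluid.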

PDE8A = conditions: not a hit; cited from earlier work
human PDE9A2 = human PDE9A2 (Homo sapiens, UniProt O76083); experiment: In vitro PDE assay; assay type: biochemical
How it was run: as §1

human PDE1C = human PDE1C (Homo sapiens, UniProt Q14123); experiment: In vitro PDE assay; assay type: biochemical
How it was run: as §1

[6] = test system: PDE4 and PDE7 relative to PDE2A and PDE11A; experiment: Selectivity from in vitro PDE assays; assay type: biochemical
Human PDE4D2 = Human PDE4D2 (Homo sapiens, UniProt Q08499); experiment: In vitro PDE assay; assay type: biochemical
How it was run: as §2

[7] = test system: IL-2 production by PMA-PHA stimulated Jurkat T cells; experiment: IL-2 assay; assay type: cell-based; conditions: 20μM
Human PDE4B2 = Human PDE4B2 (Homo sapiens, UniProt Q07343); experiment: In vitro PDE assay; assay type: biochemical
Chain of Human PDE4B2 (Q07343 324-659): as the sequence (Q07343 324-659 T579A) above, with A256T counted along it

PDE7A = conditions: cited from earlier work
PDE7B [8] = conditions: cited from earlier work

## CCOC(=O)c1cc2c(=O)n3ccccc3nc2n(C2CCCCC2)/c1=N\C(C)=O [BC54, ethyl (2Z)-2-(acetylimino)-1-cyclohexyl-5-oxo-1,5-dihydro-2H-dipyrido[1,2-a:2′,3′-d] pyrimidine-3-carboxylate]
Human PDE10A1
  IC50: > 10000 nM
PDE11A
  Composite Z score: 7.74
[1]
  potency in 5FOA growth assay: significant potency at sub-micromolar concentrations
Human PDE3B
  IC50: > 10000 nM
Human PDE8A
  IC50: > 10000 nM
Human PDE4A10
  IC50: 50 to 110 nM
Human PDE11A4
  IC50: ~3000 nM
Rat PDE2A
  IC50: ~3000 nM
[2]
  reduction of stationary phase viability: approximately ten-fold
CLL cells; Patient 1
  CLL apoptosis: 87.3±0.76
CLL cells; Patient 2
  CLL apoptosis: 58.8±3.12
CLL cells; Patient 3
  CLL apoptosis: 39.8±1.79
Human PDE5A1
  IC50: > 10000 nM
[3]
  TNFα production: significantly reduces
Murine PDE4B3
  Composite Z score: > 40
Rat PDE4A5
  Composite Z score: > 40
PDE7B [4]
  IC50: 140 nM
Murine PDE4A1
  Composite Z score: > 40
[5]
  IC50: 124 ± 8.8 nM
Human PDE7A1
  Composite Z score: > 40
Human PDE7A
  IC50: 140 nM
PDE8A
  Composite Z score: −2.35
Human PDE9A2
  IC50: > 10000 nM
Human PDE1C
  IC50: > 10000 nM
[6]
  selectivity for PDE4 and PDE7 relative to PDE2A and PDE11A: greater than 20 fold
Human PDE4D2
  IC50: 50 to 110 nM
[7]
  IL-2 production: significantly reduces
Human PDE4B2
  IC50: 50 to 110 nM

## Cc1ccc([N+](=O)[O-])cc1S(=O)(=O)N(C)C [BRL50481, 3-(N,N-dimethylsulfonamido)-4-methyl-nitrobenzene]
PDE7A
  IC50: 150 nM
PDE7B [8]
  IC50: 12100 nM
CLL cells; Patient 1
  CLL apoptosis: 52.5±0.78
CLL cells; Patient 2
  CLL apoptosis: 26.3±1.02
CLL cells; Patient 3
  CLL apoptosis: 5.1±0.72

## COc1ccc(C2CNC(=O)C2)cc1OC1CCCC1 (stereo not drawn) [rolipram]
CLL cells; Patient 1
  CLL apoptosis: 76.7±0.76
CLL cells; Patient 2
  CLL apoptosis: 35.6±0.7
CLL cells; Patient 3
  CLL apoptosis: 20.3±2.18

From publication PMC5651194 (Cellular signalling, 2017)
